What was measured:
Histamine H2 receptor [1] = target: T1, Histamine H2 receptor (Homo sapiens, UniProt P25021); experiment: Displacement of [3H]UR-DE257 from human histamine H2 receptor stably expressed in baculovirus infected Sf9 cell membrane co-expressing RG-Salpha S incubated for 60 mins by scintillation counting analysis; assay type: cell membranes
Histamine H3 receptor = Histamine H3 receptor (Homo sapiens, UniProt Q9Y5N1); experiment: Displacement of [3H]UR-PI294 from human histamine H3 receptor stably expressed in baculovirus infected Sf9 cell membrane co-expressing G-alphai2 and G-beta1gamma2 incubated for 60 mins by scintillation counting analysis; assay type: cell membranes
How it was run: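 hH3R + Gαi2 + Gβ1γ2 expressed in Sf9 membranes. […] Mean ± SEM from N independent experiments in triplicate.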

D(2) dopamine receptor [2] = target: T2, D(2) dopamine receptor (Homo sapiens, UniProt P14416); experiment: Displacement of [3H]N-methylspiperone from human D2 long receptor stably expressed in HEK293T cells co-expressing luciferase and CEK incubated for 140 mins by radioligand competition binding based assay; assay type: cell-based
D(3) dopamine receptor [3] = target: T3, D(3) dopamine receptor (Homo sapiens, UniProt P35462); experiment: Displacement of [3H]N-methylspiperone from human D3 receptor stably expressed in HEK293T cells co-expressing luciferase and CEK incubated for 140 mins by radioligand competition binding based assay; assay type: cell-based
[4] = target: Histamine H2 receptor (Cavia porcellus) (UniProt P47747); experiment: Agonist activity at guinea pig histamine H2 receptor stably transfected in HEK293T cells co-expressing NlucN-mGs/gpH2R-NlucC assessed as maximum efficacy at 100 uM by mini-G protein recruitment assay relative to histamine; assay type: functional, cell-based
Histamine H2 receptor [5] = target: T1, Histamine H2 receptor; experiment: Agonist activity at human histamine H2 receptor stably expressed in HEK293T cells co-expressing ARRB2 incubated for 60 mins by beta-arrestin2 recruitment assay; assay type: functional, cell-based
Histamine H2 receptor [6] = target: T4, Histamine H2 receptor (Cavia porcellus, UniProt P47747); experiment: Agonist activity at guinea pig histamine H2 receptor stably transfected in HEK293T cells co-expressing NlucN-mGs/gpH2R-NlucC by mini-G protein recruitment assay; assay type: functional, cell-based
Histamine H2 receptor [7] = target: T4, Histamine H2 receptor; experiment: Agonist activity at histamine H2 receptor in spontaneous beating guinea pig right atrium assessed as increase in heart beat; assay type: functional, tissue-based, Right cardiac atrium
[8] = target: Histamine H2 receptor (Cavia porcellus) (UniProt P47747); experiment: Agonist activity at histamine H2 receptor in spontaneous beating guinea pig right atrium assessed as increase in heart beat at 30 uM relative to histamine; assay type: functional, tissue-based; conditions: Right cardiac atrium
D(2) dopamine receptor [9] = target: T2, D(2) dopamine receptor; assay type: functional, cell-based, HEK293T
D(3) dopamine receptor [10] = target: T3, D(3) dopamine receptor; experiment: Agonist activity at human D3 receptor stably expressed in HEK293T cells co-expressing ElucN-betaarr2 hD3R-ElucC by beta-arrestin2 recruitment assay; assay type: functional, cell-based
Histamine H1 receptor = Histamine H1 receptor (Homo sapiens, UniProt P35367)
Histamine H4 receptor = Histamine H4 receptor (Homo sapiens, UniProt Q9H3N8)
Histamine H2 receptor [11] = target: T1, Histamine H2 receptor; experiment: Agonist activity at human histamine H2 receptor stably expressed in HEK293T cells co-expressing NlucN-mGs/hH2R-NlucC assessed as induction of mini-Gs protein recruitment using furimazine as substrate measured for 45 mins by luminescence assay
Histamine H2 receptor [12] = target: T1, Histamine H2 receptor; experiment: Agonist activity at human histamine H2 receptor stably expressed in baculovirus infected Sf9 cell membrane co-expressing RG-Salpha S incubated for 90 mins by [35S]GTPgammaS binding based liquid scintillation counting method; assay type: functional, cell membranes
[13] = Chemical stability in pH 7.4 buffer measured at 0 to 2 weeks by HPLC analysis; assay type: physicochemical; conditions: time 0-2 weeks

T3 sequence (P35462 whole entry): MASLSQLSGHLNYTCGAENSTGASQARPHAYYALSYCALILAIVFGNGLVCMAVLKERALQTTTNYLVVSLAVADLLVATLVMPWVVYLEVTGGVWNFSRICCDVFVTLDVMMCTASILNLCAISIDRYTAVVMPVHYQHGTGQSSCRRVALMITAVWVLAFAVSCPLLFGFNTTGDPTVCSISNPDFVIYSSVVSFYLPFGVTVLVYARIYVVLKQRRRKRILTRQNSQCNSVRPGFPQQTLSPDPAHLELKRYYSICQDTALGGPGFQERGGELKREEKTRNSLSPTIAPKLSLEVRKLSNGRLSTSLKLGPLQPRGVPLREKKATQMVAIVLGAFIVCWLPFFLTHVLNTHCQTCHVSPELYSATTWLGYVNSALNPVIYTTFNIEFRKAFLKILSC
T4 sequence (P47747 whole entry): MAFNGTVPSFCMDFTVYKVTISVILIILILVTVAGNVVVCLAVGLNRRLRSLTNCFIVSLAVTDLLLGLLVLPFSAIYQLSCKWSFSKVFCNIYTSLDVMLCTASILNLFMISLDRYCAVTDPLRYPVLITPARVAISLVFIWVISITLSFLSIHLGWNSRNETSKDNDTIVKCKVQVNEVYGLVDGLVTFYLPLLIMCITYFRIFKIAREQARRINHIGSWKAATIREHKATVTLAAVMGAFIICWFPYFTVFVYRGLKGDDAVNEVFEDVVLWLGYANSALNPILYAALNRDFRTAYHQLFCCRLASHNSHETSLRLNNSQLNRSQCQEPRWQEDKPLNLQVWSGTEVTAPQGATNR
Histamine H2 receptor (Cavia porcellus), sequence (P47747 whole entry): as above
T1 sequence (P25021 whole entry): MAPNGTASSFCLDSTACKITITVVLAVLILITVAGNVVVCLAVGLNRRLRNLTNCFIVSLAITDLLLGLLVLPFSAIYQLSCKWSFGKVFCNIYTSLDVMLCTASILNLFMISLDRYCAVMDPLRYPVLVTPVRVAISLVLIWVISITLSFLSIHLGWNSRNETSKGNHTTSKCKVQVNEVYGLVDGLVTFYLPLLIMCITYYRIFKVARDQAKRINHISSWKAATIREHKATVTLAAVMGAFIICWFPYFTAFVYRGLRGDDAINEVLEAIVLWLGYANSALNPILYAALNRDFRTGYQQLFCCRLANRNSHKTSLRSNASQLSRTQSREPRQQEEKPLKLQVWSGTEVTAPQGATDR
Histamine H1 receptor, sequence (P35367 whole entry): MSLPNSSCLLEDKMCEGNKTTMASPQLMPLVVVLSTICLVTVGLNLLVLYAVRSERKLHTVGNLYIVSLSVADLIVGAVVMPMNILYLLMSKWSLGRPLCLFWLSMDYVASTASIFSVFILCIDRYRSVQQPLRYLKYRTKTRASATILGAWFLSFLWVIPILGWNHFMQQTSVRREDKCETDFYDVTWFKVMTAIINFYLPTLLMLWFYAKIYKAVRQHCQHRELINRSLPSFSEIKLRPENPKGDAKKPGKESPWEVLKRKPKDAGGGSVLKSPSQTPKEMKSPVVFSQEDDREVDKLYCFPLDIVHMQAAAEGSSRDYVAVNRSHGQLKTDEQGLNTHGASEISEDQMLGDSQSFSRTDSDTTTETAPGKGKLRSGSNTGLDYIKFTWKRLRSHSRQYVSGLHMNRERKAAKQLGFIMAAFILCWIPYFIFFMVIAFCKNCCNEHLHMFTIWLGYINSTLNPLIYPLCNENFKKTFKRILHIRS
Histamine H3 receptor, sequence (Q9Y5N1 whole entry): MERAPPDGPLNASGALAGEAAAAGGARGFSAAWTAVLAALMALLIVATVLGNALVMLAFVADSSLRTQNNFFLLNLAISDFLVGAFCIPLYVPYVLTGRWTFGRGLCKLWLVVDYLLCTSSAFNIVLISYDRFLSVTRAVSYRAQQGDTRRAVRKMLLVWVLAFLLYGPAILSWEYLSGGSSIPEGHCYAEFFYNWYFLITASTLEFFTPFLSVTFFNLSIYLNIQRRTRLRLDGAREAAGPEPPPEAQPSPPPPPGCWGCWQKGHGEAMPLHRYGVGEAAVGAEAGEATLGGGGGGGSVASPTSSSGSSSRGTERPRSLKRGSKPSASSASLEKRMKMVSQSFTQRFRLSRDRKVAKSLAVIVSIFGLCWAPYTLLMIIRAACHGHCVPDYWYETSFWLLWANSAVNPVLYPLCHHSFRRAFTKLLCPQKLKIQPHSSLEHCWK
Histamine H4 receptor, sequence (Q9H3N8 whole entry): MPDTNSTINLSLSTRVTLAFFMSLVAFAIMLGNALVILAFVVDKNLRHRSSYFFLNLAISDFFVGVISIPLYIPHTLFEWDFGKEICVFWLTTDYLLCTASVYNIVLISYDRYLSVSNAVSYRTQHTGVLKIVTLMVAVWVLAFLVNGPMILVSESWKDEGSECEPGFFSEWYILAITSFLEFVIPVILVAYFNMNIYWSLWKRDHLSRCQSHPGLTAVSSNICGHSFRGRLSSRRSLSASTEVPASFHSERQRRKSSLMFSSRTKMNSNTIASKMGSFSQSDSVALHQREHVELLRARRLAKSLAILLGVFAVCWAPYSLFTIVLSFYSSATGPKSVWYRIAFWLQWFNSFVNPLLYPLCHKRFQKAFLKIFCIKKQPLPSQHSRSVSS
T2 sequence (P14416 whole entry): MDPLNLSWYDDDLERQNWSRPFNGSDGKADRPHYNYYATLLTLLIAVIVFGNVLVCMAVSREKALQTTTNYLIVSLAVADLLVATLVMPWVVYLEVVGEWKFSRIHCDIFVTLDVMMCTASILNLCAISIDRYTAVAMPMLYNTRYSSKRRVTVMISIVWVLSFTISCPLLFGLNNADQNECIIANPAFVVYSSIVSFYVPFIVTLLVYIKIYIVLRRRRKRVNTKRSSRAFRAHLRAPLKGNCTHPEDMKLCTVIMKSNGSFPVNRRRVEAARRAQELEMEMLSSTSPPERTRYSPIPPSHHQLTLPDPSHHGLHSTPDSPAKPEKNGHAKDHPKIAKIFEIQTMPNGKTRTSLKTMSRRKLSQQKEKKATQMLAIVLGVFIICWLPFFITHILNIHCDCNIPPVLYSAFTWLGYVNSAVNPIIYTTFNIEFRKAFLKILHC

Structure (SMILES): CC(NC(=O)/N=C(\N)NCCCc1nnc(N)s1)c1cccc(F)c1 (stereo not drawn)
- Ki (Histamine H2 receptor [1]): 8.13 nM
- Ki (Histamine H3 receptor): > 10000 nM
- Ki (D(2) dopamine receptor [2]): > 10000 nM
- Ki (D(3) dopamine receptor [3]): 661 nM
- Emax [4]: 93%
- EC50 (Histamine H2 receptor [5]): 75.9 nM
- EC50 (Histamine H2 receptor [6]): 6.92 nM
- EC50 (Histamine H2 receptor [7]): 0.912 nM
- Emax [8]: 110%
- EC50 (D(2) dopamine receptor [9]): > 10000 nM
- EC50 (D(3) dopamine receptor [10]): 1910 nM
- Kd (Histamine H1 receptor): 4.5 nM
- Ki (Histamine H1 receptor): 10500 nM
- Kd (Histamine H4 receptor): 16 nM
- Ki (Histamine H4 receptor): > 10000 nM
- EC50 (Histamine H2 receptor [11]): 8.13 nM

Structure (SMILES): N/C(=N\C(=O)NCCCCCCNC(=O)/N=C(\N)NCCCc1nnc(N)s1)NCCCc1nnc(N)s1
- Ki (Histamine H2 receptor [1]): 5.25 nM
- Ki (Histamine H3 receptor): 10000 nM
- Ki (D(2) dopamine receptor [2]): 955 nM
- EC50 (Histamine H2 receptor [5]): 407 nM
- EC50 (Histamine H2 receptor [12]): 34.7 nM
- EC50 (D(2) dopamine receptor [9]): 1120 nM
- Kd (Histamine H1 receptor): 4.5 nM
- Ki (Histamine H1 receptor): 3550 nM
- Kd (Histamine H4 receptor): 16 nM
- Ki (Histamine H4 receptor): > 10000 nM
- EC50 (Histamine H2 receptor [11]): 20 nM

Structure (SMILES): Cc1ccc(CC(C)CNC(=O)/N=C(\N)NCCCc2nnc(N)s2)cc1.O=C(O)C(F)(F)F.O=C(O)C(F)(F)F (stereo not drawn)
- Ki (Histamine H3 receptor): 2340 nM
- Stability [13]: Stable
- Ki (D(2) dopamine receptor [2]): 1070 nM
- Ki (D(3) dopamine receptor [3]): 2040 nM
- EC50 (Histamine H2 receptor [6]): 14.8 nM
- EC50 (Histamine H2 receptor [7]): 95.5 nM
- EC50 (D(3) dopamine receptor [10]): > 10000 nM
- Kd (Histamine H1 receptor): 4.5 nM
- Ki (Histamine H1 receptor): 1350 nM
- Kd (Histamine H4 receptor): 16 nM
- Ki (Histamine H4 receptor): 6920 nM

Structure (SMILES): CC(CNC(=O)/N=C(\N)NCCCc1nnc(N)s1)C1CCCCC1 (stereo not drawn)
- Ki (Histamine H2 receptor [1]): 19.5 nM
- Ki (Histamine H3 receptor): 2750 nM
- Ki (D(2) dopamine receptor [2]): 1620 nM
- Ki (D(3) dopamine receptor [3]): 234 nM
- EC50 (Histamine H2 receptor [5]): 135 nM
- EC50 (Histamine H2 receptor [12]): 13.2 nM
- EC50 (D(2) dopamine receptor [9]): > 10000 nM
- EC50 (D(3) dopamine receptor [10]): 1350 nM
- Kd (Histamine H1 receptor): 4.5 nM
- Ki (Histamine H1 receptor): 7410 nM
- Kd (Histamine H4 receptor): 16 nM
- Ki (Histamine H4 receptor): 12600 nM
- EC50 (Histamine H2 receptor [11]): 10.7 nM

Structure (SMILES): CCCCCCNC(=O)/N=C(\N)NCCCc1nnc(N)s1
- Ki (Histamine H2 receptor [1]): 5.13 nM
- Ki (Histamine H3 receptor): > 10000 nM
- Ki (D(2) dopamine receptor [2]): > 10000 nM
- Ki (D(3) dopamine receptor [3]): 589 nM
- Emax [4]: 96%
- EC50 (Histamine H2 receptor [5]): 1070 nM
- EC50 (Histamine H2 receptor [6]): 2.29 nM
- EC50 (Histamine H2 receptor [7]): 4.79 nM
- Emax [8]: 106%
- EC50 (D(2) dopamine receptor [9]): > 10000 nM
- EC50 (D(3) dopamine receptor [10]): 813 nM
- Kd (Histamine H1 receptor): 4.5 nM
- Ki (Histamine H1 receptor): 5010 nM
- Kd (Histamine H4 receptor): 16 nM
- Ki (Histamine H4 receptor): > 10000 nM
- EC50 (Histamine H2 receptor [11]): 6.03 nM

Structure (SMILES): C[C@@H](NC(=O)/N=C(\N)NCCCc1nnc(N)s1)c1ccccc1
- Ki (Histamine H2 receptor [1]): 12.9 nM
- Ki (Histamine H3 receptor): > 10000 nM
- Ki (D(2) dopamine receptor [2]): > 10000 nM
- Ki (D(3) dopamine receptor [3]): 3240 nM
- Emax [4]: 90%
- EC50 (Histamine H2 receptor [5]): 282 nM
- EC50 (Histamine H2 receptor [6]): 25.1 nM
- EC50 (Histamine H2 receptor [7]): 2.88 nM
- Emax [8]: 98%
- EC50 (D(2) dopamine receptor [9]): > 10000 nM
- EC50 (D(3) dopamine receptor [10]): 1070 nM
- Kd (Histamine H1 receptor): 4.5 nM
- Ki (Histamine H1 receptor): > 10000 nM
- Kd (Histamine H4 receptor): 16 nM
- Ki (Histamine H4 receptor): > 10000 nM
- EC50 (Histamine H2 receptor [11]): 20 nM

Reference: ChEMBL document CHEMBL5149991 (J Med Chem, 2021)
